According to ChEMBL document CHEMBL3392955, “Thiol-derivatized minihepcidins retain biological activity” (Bioorg Med Chem Lett, 2015):
Activity calls are given as the source filed them. The rule behind the calls is not given here.

What was measured:
Ferroportin = target: T1, Ferroportin (Homo sapiens, UniProt Q9NP59); experiment: Induction of human ferroportin degradation expressed in HEK293 cells after 24 hrs by flow cytometry; type: cell-based
T1 sequence (Q9NP59 whole entry): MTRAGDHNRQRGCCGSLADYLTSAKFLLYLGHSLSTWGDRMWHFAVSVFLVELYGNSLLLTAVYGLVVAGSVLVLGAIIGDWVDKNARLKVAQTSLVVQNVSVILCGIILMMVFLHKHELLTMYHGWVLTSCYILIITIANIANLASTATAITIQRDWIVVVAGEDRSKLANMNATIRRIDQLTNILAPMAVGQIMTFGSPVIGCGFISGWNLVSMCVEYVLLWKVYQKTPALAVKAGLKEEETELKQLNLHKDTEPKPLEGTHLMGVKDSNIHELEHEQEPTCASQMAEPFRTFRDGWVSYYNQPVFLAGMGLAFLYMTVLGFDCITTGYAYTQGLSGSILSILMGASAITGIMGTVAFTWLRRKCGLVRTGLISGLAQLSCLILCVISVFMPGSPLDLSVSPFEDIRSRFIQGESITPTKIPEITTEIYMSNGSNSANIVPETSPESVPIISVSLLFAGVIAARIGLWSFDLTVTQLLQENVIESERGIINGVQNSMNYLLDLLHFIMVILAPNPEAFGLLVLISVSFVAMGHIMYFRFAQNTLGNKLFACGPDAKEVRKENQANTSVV
In short: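 HEK293:TREX-Fpn-GFP cells (human ferroportin-GFP under a doxycycline-inducible promoter) plated on poly-D-lysine with 20 μM FAC. Fpn induced with 500 ng/mL doxycycline for 24 h, then washed off. Peptide exposure 24 h. Green fluorescence read by flow cytometry, gated against uninduced cells; induced untreated cells are the positive control.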

Mus musculus [1] = experiment: Induction of human ferroportin degradationin C57BL/6 mouse assessed as decrease in serum iron at 50 to 100 nmol, ip measured after 6 to 24 hrs by colorimetric assay; type: functional, organism-based
In short: (§1)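 Mice dosed intraperitoneally with 50 or 100 nmoles peptide in 100 μL PBS; controls received 100 μL PBS. Killed at 6, 24 or 48 h. Serum from cardiac-puncture blood. Iron measured by microplate colorimetric assay on 50 μL serum. Result is % decrease versus mean serum iron of PBS-injected mice.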

Mus musculus [2] = experiment: Induction of human ferroportin degradationin C57BL/6 mouse assessed as decrease in serum iron at 50 to 100 nmol, ip measured after 48 hrs by colorimetric assay; type: functional, organism-based; in short: as §1
[3] = Stability of the compound in DMSO at room temperature after 30 days by LC/MS/MS analysis; type: physicochemical; details: read-out: Stability
In short: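 Compound kept as a 10 mM DMSO solution at room temperature for 30 days. Remaining intact compound (decomposition or sulfide oxidation) measured by LC/MS/MS.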

| SMILES | EC50 (Ferroportin) [nM] | also measured |
| --- | --- | --- |
| CCCCCCCCCCCCCCCCNC(=O)CN(CC(N)=O)C(=O)CCCCCNC(=O)[C@H](Cc1ccccc1)NC(=O)[C@H](CCCNC(=N)N)NC(=O)[C@H](CS/C(=C\S(=O)(=O)C(C)(C)C)S(=O)(=O)C(C)(C)C)NC(=O)[C@H](CCCNC(=N)N)NC(=O)C[C@@H]1CCCN1C(=O)[C@@H](NC(=O)[C@H](Cc1cnc[nH]1)NC(=O)[C@@H](NC(=O)CNC(=O)CO)[C@@H](C)O)C(c1ccccc1)c1ccccc1 | 10 |  |
| CCCCCCCCCCCCCCCCNC(=O)CN(CC(N)=O)C(=O)CCCCCNC(=O)[C@H](Cc1ccccc1)NC(=O)[C@H](CCCNC(=N)N)NC(=O)[C@H](CS/C(=C\C(N)=O)C(N)=O)NC(=O)[C@H](CCCNC(=N)N)NC(=O)C[C@@H]1CCCN1C(=O)[C@@H](NC(=O)[C@H](Cc1cnc[nH]1)NC(=O)[C@@H](NC(=O)CNC(=O)CO)[C@@H](C)O)C(c1ccccc1)c1ccccc1 | 8.4 |  |
| CCCCCCCCCCCCCCCCNC(=O)CN(CC(N)=O)C(=O)CCCCCNC(=O)[C@H](Cc1ccccc1)NC(=O)[C@H](CCCNC(=N)N)NC(=O)[C@H](CS/C(=C\C(=O)OCC)C(=O)OCC)NC(=O)[C@H](CCCNC(=N)N)NC(=O)C[C@@H]1CCCN1C(=O)[C@@H](NC(=O)[C@H](Cc1cnc[nH]1)NC(=O)[C@@H](NC(=O)CNC(=O)CO)[C@@H](C)O)C(c1ccccc1)c1ccccc1 | 10.4 |  |
| CCCCCCCCCCCCCCCCNC(=O)CN(CC(N)=O)C(=O)CCCCCNC(=O)[C@H](Cc1ccccc1)NC(=O)[C@H](CCCNC(=N)N)NC(=O)[C@H](CS/C=C\C(=O)O)NC(=O)[C@H](CCCNC(=N)N)NC(=O)C[C@@H]1CCCN1C(=O)[C@@H](NC(=O)[C@H](Cc1cnc[nH]1)NC(=O)[C@@H](NC(=O)CNC(=O)CO)[C@@H](C)O)C(c1ccccc1)c1ccccc1 | 218 |  |
| CCCCCCCCCCCCCCCCNC(=O)CN(CC(N)=O)C(=O)CCCCCNC(=O)[C@H](Cc1ccccc1)NC(=O)[C@H](CCCNC(=N)N)NC(=O)[C@H](CS/C(=C\P(=O)(OCC)OCC)P(=O)(OCC)OCC)NC(=O)[C@H](CCCNC(=N)N)NC(=O)C[C@@H]1CCCN1C(=O)[C@@H](NC(=O)[C@H](Cc1cnc[nH]1)NC(=O)[C@@H](NC(=O)CNC(=O)CO)[C@@H](C)O)C(c1ccccc1)c1ccccc1 | 1.1 | Activity (Mus musculus [1]): Active; Activity (Mus musculus [2]): inactive; remaining at 720 h [3]: 99.5% |

Continued, in another order:

| EC50 (Ferroportin) [nM] | SMILES | also measured |
| --- | --- | --- |
| 34 | CCCCCCCCCCCCCCCCNC(=O)CN(CC(N)=O)C(=O)CCCCCNC(=O)[C@H](Cc1ccccc1)NC(=O)[C@H](CCCNC(=N)N)NC(=O)[C@H](CS/C(=C\S(N)(=O)=O)c1ccccc1)NC(=O)[C@H](CCCNC(=N)N)NC(=O)C[C@@H]1CCCN1C(=O)[C@@H](NC(=O)[C@H](Cc1cnc[nH]1)NC(=O)[C@@H](NC(=O)CNC(=O)CO)[C@@H](C)O)C(c1ccccc1)c1ccccc1 |  |
| 12.6 | CCCCCCCCCCCCCCCCNC(=O)CN(CC(N)=O)C(=O)CCCCCNC(=O)[C@H](Cc1ccccc1)NC(=O)[C@H](CCCNC(=N)N)NC(=O)[C@H](CS/C(=C\C(=O)OC)C(=O)OC)NC(=O)[C@H](CCCNC(=N)N)NC(=O)C[C@@H]1CCCN1C(=O)[C@@H](NC(=O)[C@H](Cc1cnc[nH]1)NC(=O)[C@@H](NC(=O)CNC(=O)CO)[C@@H](C)O)C(c1ccccc1)c1ccccc1 |  |
| 6.3 | CCCCCCCCCCCCCCCCNC(=O)CN(CC(N)=O)C(=O)CCCCCNC(=O)[C@H](Cc1ccccc1)NC(=O)[C@H](CCCNC(=N)N)NC(=O)[C@H](CS/C(=C\C(=O)OC(C)(C)C)C(=O)OC(C)(C)C)NC(=O)[C@H](CCCNC(=N)N)NC(=O)C[C@@H]1CCCN1C(=O)[C@@H](NC(=O)[C@H](Cc1cnc[nH]1)NC(=O)[C@@H](NC(=O)CNC(=O)CO)[C@@H](C)O)C(c1ccccc1)c1ccccc1 |  |
